From PubChem BioAssay
An excerpt weighted towards active compounds, which were near 1.9% of everything screened.
SUMO1-SIM PPI: modulators of SUMO1 protein-protein interactions, primary screen, biochemical, uHTS | Small ubiquitin-related modifier 1 (Homo sapiens), P63165 | SUMO1 binding to a labelled peptide, TR-FRET, 1 h | AID 602429, 2012 | 360,000 tested, 0.33% active | inhibition, % at 20 µM; in the data active = inhibition above about 37%
LMPTP block: LMPTP phosphatase inhibitors, primary screen, biochemical, fluorescence intensity, uHTS. 360,000 tested, 0.22% active. recombinant LMPTP-A, OMFP fluorogenic substrate. inhibition, % at 20 µM. Low molecular weight phosphotyrosine protein phosphatase (Homo sapiens), P24666;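 active = compounds that cut the enzyme signal by at least half of the control window in the single-dose screen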
Target sequence (P24666 whole entry, looked up): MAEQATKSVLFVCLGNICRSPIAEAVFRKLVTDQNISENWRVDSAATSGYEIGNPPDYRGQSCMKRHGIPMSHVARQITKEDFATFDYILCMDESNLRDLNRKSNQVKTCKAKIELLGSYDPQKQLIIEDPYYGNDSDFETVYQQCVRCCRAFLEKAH
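Assay system: LMPTP-A enzyme. Input: 0.625 nM LMPTP-A final. Probe or stimulus: 400 µM OMFP. Compound dosing: single 20 µM dose. Schedule: 50 min dark incubation at room temperature. Detection: fluorescence intensity of OMFP turnover product. Read-out: percent inhibition versus substrate-only and uninhibited controls. Benchmarks: no-enzyme low control, uninhibited high control.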
STEP inh: STEP phosphatase inhibitors, primary screen, biochemical, fluorescence intensity, uHTS; recombinant STEP, OMFP fluorogenic substrate; inhibition, % at 20 µM; 360,000 tested, 0.25% active; AID 588621, 2011;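 active = inhibition at 20 µM, scaled per plate between control wells, above about 37%, limit read from the data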
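Also added – OMFP at 25 µM · Test system – STEP tyrosine phosphatase · Technique – FITC-channel fluorescence of OMFP product · Schedule – 20 min at room temperature, dark · Evaluation – control-normalized % inhibition with plate pattern correction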
DNMT1 block: human DNMT1 methyltransferase inhibitors, primary screen, biochemical, molecular beacon, fluorescence, HinP1I cleavage, uHTS | AID 588458, 2011 | DNA (cytosine-5)-methyltransferase 1 (Homo sapiens), P26358 | 360,000 tested, 0.83% active | inhibition (reported as % activation of signal), % at 10 µM; in the data active = inhibition above about 50%
Scp-1 inhibitor: Scp-1 phosphatase inhibitors, primary screen, biochemical, colorimetric, uHTS; Carboxy-terminal domain RNA polymerase II polypeptide A small phosphatase 1 (Homo …; Recombinant Scp1, phosphopeptide, malachite green phosphate absorbance; inhibition, % at 20 µM; 340,000 tested, 0.88% active; AID 493091, 2011;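 active = inhibition above about 50% at 20 µM, limit read from the data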
Target sequence (Q9GZU7 76-261 limits assumed): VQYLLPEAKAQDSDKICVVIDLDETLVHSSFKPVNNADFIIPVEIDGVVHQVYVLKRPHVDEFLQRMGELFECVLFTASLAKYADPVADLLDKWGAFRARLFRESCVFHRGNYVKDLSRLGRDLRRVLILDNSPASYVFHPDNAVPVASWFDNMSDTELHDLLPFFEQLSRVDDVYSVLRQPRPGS
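Assay system: SCP-1 catalytic fragment, aa 76-261 | Buffer or medium: Tris acetate buffer pH 5.5 with MgCl2 and Tween-20 | Compound: One concentration, 20 µM, with 1.0% DMSO | Also added: Phospho 17-mer peptide substrate | Signal: Absorbance at 630 nm | Incubation: 45 min enzyme reaction at room temperature | Measure: % inhibition of SCP-1 phosphate liberation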
CSN deneddyl inh: inhibitors of CSN-mediated cullin deneddylation, primary screen, biochemical, fluorescence polarization, uHTS; 360,000 tested, 0.38% active; Purified CSN, SCF-Nedd8-OG deneddylation; COP9 signalosome complex subunit 5 (Homo sapiens), Q92905; AID 651999, 2013; inhibition, % at 12.5 µM;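 active = pattern-corrected inhibition above about 35%, with an unprinted fluorescence ratio check between 0.5 and 1.5, limit read from the data, passing the limit was not always enough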
Target sequence (Q92905 whole entry, looked up, one chain of several): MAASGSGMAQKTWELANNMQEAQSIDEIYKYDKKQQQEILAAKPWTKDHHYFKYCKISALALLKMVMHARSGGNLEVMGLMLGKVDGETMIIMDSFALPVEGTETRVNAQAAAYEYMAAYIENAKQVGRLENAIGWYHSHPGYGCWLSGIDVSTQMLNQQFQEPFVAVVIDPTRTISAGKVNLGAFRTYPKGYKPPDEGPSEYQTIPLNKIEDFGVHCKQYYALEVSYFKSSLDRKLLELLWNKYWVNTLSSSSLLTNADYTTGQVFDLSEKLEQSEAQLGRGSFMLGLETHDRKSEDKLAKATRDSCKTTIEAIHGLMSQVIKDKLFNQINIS
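Test system: purified human Csn5 enzyme expressed in HEK293T cells. Amount: 0.24 nM enzyme. Reagent: SCFSkp2-Nedd8OG substrate at 10 nM final. Schedule: 90 min incubation of compound, enzyme and substrate at room temperature. Detection: fluorescence polarization. Read-out: % inhibition of substrate cleavage by Csn5.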
Scp-1 conf: Scp-1 phosphatase inhibitors, retest, confirmation, biochemical, colorimetric, single concentration | 2,500 tested, 61% active | recombinant SCP-1 catalytic domain, phosphate release, malachite green absorbance | shares compounds with Scp-1 inhibitor | inhibition, % at 20 µM
Scp-1 MG ctr: colorimetric readout interference by compounds, confirmation, artefact control for Scp-1 inhibitor project, biochemical, single concentration | apparent inhibition (interference), % at 20 µM | Colorimetric interference counterscreen, malachite green absorbance 630 nm | AID 540313, 2011 | 2,500 tested, under 10 active | shares compounds with Scp-1 inhibitor;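 note: compounds added after enzyme reaction finished so only phosphate colour detection is probed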
Scp-1 Tm shift: Scp-1 binding by thermal shift, confirmation, orthogonal assay for Scp-1 inhibitor project, biophysical, differential scanning fluorimetry. shares compounds with Scp-1 inhibitor. Recombinant SCP1, Sypro Orange thermal shift Tm. thermal shift relative to vanadate control, % at 40 µM. 1,500 tested, 25% active;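 active = substances whose mean melting-temperature shift, as a percentage of the reference inhibitor's shift, reaches about 5.3%, limit read from the data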
Large screens that a line does not name were inactive (follow-up assays come after a bar, where shown).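 Rule for the calls, unless noted: active = inhibition of at least 30% at 20 µM; inactive = the rest.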

O=C1CC(NS(=O)(=O)c2cccnc2)CN1c1ccc(F)cc1 (stereo not drawn)	none
O=C(O)CCCCCCCCCC(=O)c1cccs1	Scp-1 inhibitor 81 | Scp-1 conf inactive | Scp-1 MG ctr inactive
COc1ccc2[nH]c(=O)c(CN(C(=O)c3ccco3)C(C)C)cc2c1	Scp-1 inhibitor 60 | Scp-1 conf inactive | Scp-1 MG ctr inactive
COc1cccc(OCc2cc(C(=O)N3CCN(c4ccccc4OC)CC3)no2)c1	none
Cc1ccc(Sc2cc(C(=O)NCCN(C)C)c3ccccc3n2)cc1	none
O=C(Nc1nc(-c2ccco2)c(-c2ccco2)s1)C1CC(=O)N(c2ccc3c(c2)OCCO3)C1 (stereo not drawn)	DNMT1 block 72, Scp-1 inhibitor 82 | Scp-1 conf 57 | Scp-1 MG ctr inactive | Scp-1 Tm shift 13
N=C1/C(=C\c2ccc(Br)o2)C(=O)N=C2SC(CC(=O)N3CCOCC3)=NN12	Scp-1 inhibitor 78 | Scp-1 conf 36 | Scp-1 MG ctr inactive | Scp-1 Tm shift 6.8
Cn1c(SCC(=O)Nc2nncs2)nnc1C1CC1	Scp-1 inhibitor 79 | Scp-1 conf 53 | Scp-1 MG ctr inactive | Scp-1 Tm shift 5.5
Cc1nn(CCc2nn[nH]n2)c2nc(-c3ccc(Br)cc3)cc(C(F)(F)F)c12	Scp-1 inhibitor 53 | Scp-1 conf inactive | Scp-1 MG ctr inactive
O=C(O)c1cccnc1C(=O)c1ccccc1	none
O=C(CSc1c2c(nc3cc(Cl)ccc13)CCCC2)NCCN1CCOCC1	none
O=C(CSc1nnc(-c2ccncc2)n1-c1ccc(F)cc1)NC(=O)NCc1ccco1	DNMT1 block 68, Scp-1 inhibitor 89 | Scp-1 conf 64 | Scp-1 MG ctr inactive | Scp-1 Tm shift inactive
Cc1[nH]c2ccccc2c1C(=O)CNc1nccs1	Scp-1 inhibitor 96 | Scp-1 conf inactive | Scp-1 MG ctr inactive
O=c1[nH]c(/C=C\c2ccc(O)c(O)c2)nc(O)c1[N+](=O)[O-]	none | Scp-1 conf 45 | Scp-1 MG ctr inactive | Scp-1 Tm shift 6.2
Cc1cc(=O)oc2cc(OCc3ccc(C(=O)OCC(=O)Nc4ccc(N(C)C)cc4)cc3)ccc12	none
COCCN(C(=O)c1sc2ccccc2c1Cl)c1c(N)n(CC(C)C)c(=O)[nH]c1=O	none
N/C(=N\NC(=O)c1cccc(F)c1)c1cc2ccccc2oc1=O	Scp-1 inhibitor 53 | Scp-1 conf 72 | Scp-1 MG ctr inactive | Scp-1 Tm shift inactive
N#Cc1cccc(NC(=O)CSc2sc3c(O)cc(=O)[nH]c3c2C#N)c1	LMPTP block 70, Scp-1 inhibitor 50 | Scp-1 conf inactive | Scp-1 MG ctr inactive
Cc1cccc(C)c1NC(=O)CS(=O)CC(=O)Nc1ccc(F)cc1F (stereo not drawn)	none
CCOC(=O)CN1C(=O)N[C@H](c2ccc(Br)cc2)C(C(C)=O)=C1C	Scp-1 inhibitor 76 | Scp-1 conf inactive | Scp-1 MG ctr inactive
CC(C)[C@@H]1Cc2[nH]n(C)c(=O)c2[C@H](c2ccc(Cl)cc2)O1	none (no result: STEP inh, DNMT1 block, Scp-1 inhibitor)
CC(C)=NNc1cnnc2ccc([N+](=O)[O-])cc12	none (no result: Scp-1 inhibitor)
C=C1CN(CC(=O)OC)S(=O)(=O)c2ccccc21	none
O=C(CCN1C(=O)/C(=C/c2ccccc2)SC1=S)NC1CCS(=O)(=O)C1 (stereo not drawn)	none
CCC(Cc1ccccc1)NS(=O)(=O)c1c(C)nc2scc(C)n2c1=O (stereo not drawn)	none
Cc1ccc(CNC(=O)CC[C@H]2O[C@@H](n3cc(C)c(=O)[nH]c3=O)C[C@@H]2O)o1	none (no result: Scp-1 inhibitor)
CCSC1=N/C(=C\c2ccc(OC)cc2)C(=O)N1	Scp-1 inhibitor 50 | Scp-1 conf inactive | Scp-1 MG ctr inactive
CC(=C/C(=O)O)/C=C/c1ccc(Cl)o1	DNMT1 block 106, Scp-1 inhibitor 61 | Scp-1 conf 54 | Scp-1 MG ctr inactive | Scp-1 Tm shift inactive
O=C(NCC1CCCO1)c1ccc([N+](=O)[O-])o1 (stereo not drawn)	Scp-1 inhibitor 63 | Scp-1 conf inactive | Scp-1 MG ctr inactive
O=C1CSC(=S)N1	none
CSc1ccc(CCNC(=O)CSc2ccsc2[N+](=O)[O-])cc1	Scp-1 inhibitor 51 | Scp-1 conf 55 | Scp-1 MG ctr inactive | Scp-1 Tm shift 7.5
Cc1onc(-c2c(F)cccc2Cl)c1C(=O)Oc1ccccc1	none (no result: Scp-1 inhibitor)
O=C(Cc1ccc([N+](=O)[O-])cc1)NCC1CCCO1 (stereo not drawn)	none
Cc1ccc2nc(Cl)c(C3CC(c4cccs4)=NN3C(=O)CCCC(=O)O)cc2c1 (stereo not drawn)	Scp-1 inhibitor 96 | Scp-1 conf 85 | Scp-1 MG ctr inactive | Scp-1 Tm shift inactive
O=C(Nc1nnc(SCc2c(Cl)cccc2Cl)s1)C1CC(=O)N(c2ccc3c(c2)OCCO3)C1 (stereo not drawn)	Scp-1 inhibitor 67 | Scp-1 conf 66 | Scp-1 MG ctr inactive | Scp-1 Tm shift inactive
CCCCS(=O)(=O)NC1=NCN(CCOC(=O)c2ccccc2)CN1	none
N#C/C(=C/c1ccc(-c2ccc(C(=O)O)c(Cl)c2)o1)C(=O)NCC1CCCO1 (stereo not drawn)	Scp-1 inhibitor 106 | Scp-1 conf 55 | Scp-1 MG ctr inactive | Scp-1 Tm shift inactive
CC(C)C[C@@H]1Cc2[nH][nH]c(=O)c2[C@H](c2ccc(Cl)cc2)O1	none (no result: STEP inh, DNMT1 block, Scp-1 inhibitor)
COc1cc(/C=N/NC(=O)c2cccc([N+](=O)[O-])c2)ccc1OCc1ccccc1	none
